Source: ChEMBL document CHEMBL2434878, “Synthesis and antimycobacterial activity of analogues of the bioactive natural products sampangine and cleistopholine” (Eur J Med Chem, 2013)
≈ marks a conversion by molar mass, not a printed value.

Tests used:
[1] = Antimicrobial activity against Mycobacterium avium subsp. avium ATCC 19698 expressing luciferase reporter gene assessed as growth inhibition after 6 days by luminometry; assay type: functional; details: ATCC 19698, 144 h
[2] = tested on: Mycobacterium tuberculosis; assay: Antimicrobial activity against Mycobacterium tuberculosis H37Rv ATCC 27294 expressing luciferase reporter gene assessed as growth inhibition after 6 days by luminometry; assay type: functional; details: H37Rv ATCC 27294, 144 h
In short: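 Luminescent H37Rv (pSMT1, V. harveyi luciferase) was declumped by filtration, adjusted to 50,000 RLU/ml in 7H9-10% FCS, and exposed to serial compound dilutions in triplicate for 6 days at 37 °C. Light was read for 10 s after adding 1% n-decanal. GI50 is the concentration giving 50% growth reduction versus untreated culture.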

[3] = tested on: Mycobacterium tuberculosis; assay: Antimicrobial activity against Mycobacterium tuberculosis H37Rv ATCC 27294 expressing luciferase reporter gene infected in mouse J774 macrophages assessed as intracellular growth inhibition at 2 uM after 4 days by luminometry relative to untreated control; assay type: functional; details: H37Rv ATCC 27294, J774, 96 h, read-out: GI
In short: (§1)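 J774.A1 murine macrophages were seeded at 40,000 cells/well, recovered overnight and infected with luminescent H37Rv. From 24 h post-infection, cells were treated for 4 days in DMEM with penicillin and fungizone, without gentamicin. Growth was read by luminescence after 1% n-decanal and expressed as percent inhibition versus untreated, in triplicate. Macrophage viability was checked by trypan blue.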

[4] = tested on: Mycobacterium tuberculosis; assay: Antimicrobial activity against Mycobacterium tuberculosis H37Rv ATCC 27294 expressing luciferase reporter gene assessed as growth inhibition at 1 uM after 6 days by luminometry relative to control; assay type: functional; details: H37Rv ATCC 27294, 144 h, read-out: GI
In short: (§2)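 Single-concentration screen of the luminescent H37Rv reporter strain in 7H9-10% FCS, inoculated at 50,000 RLU/ml, 6 days at 37 °C. Luminescence was read after n-decanal addition. Percent inhibition is versus the untreated culture, as the mean of triplicate cultures.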

[5] = tested on: Mycobacterium tuberculosis; assay: Antimicrobial activity against Mycobacterium tuberculosis H37Rv ATCC 27294 expressing luciferase reporter gene infected in mouse J774 macrophages assessed as intracellular growth inhibition at 0.5 uM after 4 days by luminometry relative to untreated control; assay type: functional; details: H37Rv ATCC 27294, J774, 96 h, read-out: GI; in short: as §1
[6] = tested on: Mycobacterium tuberculosis; assay: Antimicrobial activity against Mycobacterium tuberculosis H37Rv ATCC 27294 expressing luciferase reporter gene assessed as growth inhibition at 0.1 uM after 6 days by luminometry relative to control; assay type: functional; details: H37Rv ATCC 27294, 144 h, read-out: GI; in short: as §2
[7] = Genotoxicity in human HepG2/C3A cells assessed as genomic DNA fragmentation at 1 to 3 uM after 24 hrs by comet assay; assay type: toxicity, cell-based
In short: (§3)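 Alkaline comet assay: C3A cells at 100,000/well recovered overnight, then 24 h at 37 °C, 5% CO2 with serial dilutions from DMSO stock in DMEM + 10% FCS. Cells embedded in low-melting agarose, lysed 1 h, electrophoresed 20 min at 300 mA, neutralized, gel red stained. Tail DNA as % of head + tail DNA by fluorescence microscopy; Mann–Whitney test.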

[8] = Genotoxicity in human HepG2/C3A cells assessed as genomic DNA fragmentation at 10 uM after 24 hrs by comet assay; assay type: toxicity, cell-based; in short: as §3
[9] = tested on: Mycobacterium tuberculosis; assay: Antimicrobial activity against Mycobacterium tuberculosis H37Rv ATCC 27294 expressing luciferase reporter gene assessed as growth inhibition at 10 uM after 6 days by luminometry relative to control; assay type: functional; details: H37Rv ATCC 27294, 144 h, read-out: GI; in short: as §2
[10] = Therapeutic index, ratio of IC50 for human HepG2/C3A cells to GI50 for Mycobacterium tuberculosis H37Rv ATCC 27294; assay type: cell-based; details: read-out: TI
In short: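 TI is NI50/GI50. NI50 came from a neutral red uptake assay in C3A hepatocytes (40,000 cells/well, 24 h exposure at 37 °C, 3 h dye, OD 530 nm with 620 nm reference): the concentration reducing dye uptake by 50%. GI50 came from the 6-day luminescent H37Rv assay.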

[11] = Cytotoxicity against human HepG2/C3A cells after 24 hrs by neutral red dye uptake assay; assay type: cell-based
Mycobacterium ulcerans = assay: Antimicrobial activity against Mycobacterium ulcerans 1615 expressing luciferase reporter gene assessed as growth inhibition after 6 days by luminometry; assay type: functional; details: Mycobacterium ulcerans, 1615, 144 h
In short: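 Luminescent M. ulcerans 1615 carrying pSMT1 luciferase plasmid, grown at 32 °C in 7H9 with 10% OADC and 0.2% glycerol. Serial dilutions from 10 mM DMSO stocks in 7H9 + 10% FCS; bacteria dosed at 50,000 RLU/ml, triplicate wells. After 6 days, light read over 10 s following 1% n-decanal in ethanol. GI50 taken at 50% growth reduction versus untreated culture.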

[12] = tested on: Mycobacterium tuberculosis; assay: Antimicrobial activity against Mycobacterium tuberculosis H37Rv ATCC 27294 expressing luciferase reporter gene infected in mouse J774 macrophages assessed as intracellular growth inhibition at 1 uM after 4 days by luminometry relative to untreated control; assay type: functional; details: H37Rv ATCC 27294, J774, 96 h, read-out: GI; in short: as §1
[13] = tested on: Mycobacterium avium subsp. paratuberculosis; assay: Antimicrobial activity against Mycobacterium avium subsp. paratuberculosis ATCC 15769 expressing luciferase reporter gene assessed as growth inhibition after 6 days by luminometry; assay type: functional; details: ATCC 15769, 144 h
[14] = tested on: Mycobacterium tuberculosis; assay: Antimicrobial activity against Mycobacterium tuberculosis H37Rv ATCC 27294 expressing luciferase reporter gene assessed as reduction in bacterial count after 6 days by luminometry; assay type: functional; details: H37Rv ATCC 27294, 144 h
In short: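 MIC by serial dilution in the 6-day luminescent H37Rv assay (7H9-10% FCS, 50,000 RLU/ml inoculum, triplicate wells, n-decanal read-out). MIC is the concentration giving at least one log10 reduction in signal versus the untreated control.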

[15] = tested on: Mycobacterium intracellulare; assay: Antimicrobial activity against Mycobacterium intracellulare; assay type: functional
Mycolicibacterium aurum = assay: Antimicrobial activity against Mycobacterium aurum A+; assay type: functional

| Structure (SMILES) | GI50 [1] [µM] | GI50 [2] [µM] | inhibition of growth at 2 µM [3] [%] | inhibition of growth at 1 µM [4] [%] | inhibition of growth at 0.5 µM [5] [%] | inhibition of growth at 0.1 µM [6] [%] | Activity [7] | Activity [8] | inhibition of growth at 10 µM [9] [%] | selectivity ratio [10] | IC50 [11] [µM] | GI50 (Mycobacterium ulcerans) [µM] | inhibition of growth at 1 µM [12] [%] | GI50 [13] [µM] | MIC90 [14] [µM] | MIC [15] [µg/mL] | MIC (Mycolicibacterium aurum) [µg/mL] |
| --- | --- | --- | --- | --- | --- | --- | --- | --- | --- | --- | --- | --- | --- | --- | --- | --- | --- |
| COc1ccc(-c2cc(O)c3c(c2)C(=O)c2ccccc2C3=O)cc1 | 3.01 | 0.45 | 42.3 | 92 | 21.6 | 35 | Non-toxic | Toxic | 100 | 4.2 | 1.87 | 7.55 | 27.6 | 3.52 | 0.92 (≈ 0.304 µg/mL) | – | – |
| CO[C@H]1/C=C/O[C@@]2(C)Oc3c(C)c(O)c4c(O)c(c(/C=N/N5CCN(C)CC5)c(O)c4c3C2=O)NC(=O)/C(C)=C\C=C\[C@H](C)[C@H](O)[C@@H](C)[C@@H](O)[C@@H](C)[C@H](OC(C)=O)[C@@H]1C [RIFAMPIN] | – | 0.03 | – | 100 | – | 99 | – | – | 100 | – | – | – | – | – | 0.12 (≈ 0.0988 µg/mL) | 0.5 (≈ 0.608 µM) | – |
| O=C1c2cccnc2-c2nccc3c2c1nc1ccccc13 [ASCIDIDEMIN] | – | – | – | – | – | – | – | – | – | – | – | – | – | – | – | – | 0.25 (≈ 0.882 µM) |
| COc1ccc(-c2cc3c4c(nccc4n2)-c2ccccc2C3=O)cc1 | 3.56 | 0.37 | 51.5 | 99 | 10 | 81 | Non-toxic | Toxic | 100 | > 135 | > 50 | 8.56 | 38.5 | 2.54 | 0.92 (≈ 0.311 µg/mL) | – | – |
| CN[C@@H]1[C@H](O[C@H]2[C@H](O[C@H]3[C@H](O)[C@@H](O)[C@H](N=C(N)N)[C@@H](O)[C@@H]3N=C(N)N)O[C@@H](C)[C@]2(O)C=O)O[C@@H](CO)[C@H](O)[C@H]1O [STREPTOMYCIN] | – | – | – | – | – | – | – | – | – | – | – | – | – | – | – | 2 (≈ 3.44 µM) | – |
| COc1ccc(-c2cc3c(c(/C=C/N(C)C)n2)C(=O)c2ccccc2C3=O)cc1 | 2.98 | 0.36 | 47.1 | 100 | 9.3 | 42 | Non-toxic | Non-toxic | 100 | 92.5 | 33.3 | 7.65 | 26.3 | 3.06 | 0.88 (≈ 0.338 µg/mL) | – | – |
| O=C1c2ccccc2-c2nccc3c2c1nc1ccccc13 [BENZOSAMPANGINE] | – | – | – | – | – | – | – | – | – | – | – | – | – | – | – | 0.39 (≈ 1.38 µM) | – |
